Assay results from different studies.
Protocols differ between the studies behind these lines.
Medium: plasma

| Compound | test system | setting | quantity | result |
| --- | --- | --- | --- | --- |
| CCCc1nc2c(C)cc(-c3nc4ccccc4n3C)cc2n1Cc1ccc(-c2ccccc2C(=O)O)cc1 | male Sprague-Dawley rat | oral, 8 mg/kg, single dose | Vd/F | 46.1 L/kg |
| C[C@H]1Oc2cc(cnc2N)-c2c(nn(C)c2C#N)CN(C)C(=O)c2ccc(F)cc21 | male Sprague-Dawley rat | oral, 50 mg/kg, single dose | Vd/F | 19 L/kg |
| CC(=O)O[C@@H]1CC[C@@]2(C)[C@@H](CC[C@]3(C)[C@@H]2C(=O)C=C2[C@@H]4[C@@H](C)[C@H](C)CC[C@]4(C)CC[C@]23C)[C@@]1(C)C(=O)O | female Wistar rat | oral, 1 mg/kg, single dose | Vd/F | 0.28 L/kg |
| Cc1cc(S(=O)(=O)NC2CC(N3CCN(CC4CCN(c5cccc6c5n(C)c(=O)n6C5CCC(=O)NC5=O)CC4)CC3)C2)ccc1Nc1ncc(C(F)(F)F)c(N2CCC[C@](C)(O)C2)n1 (stereo partly drawn) | rat | intravenous, 2 mg/kg | Vd | 10 L/kg |
| C1=C/COCc2cc(ccc2OCCN2CCCC2)Nc2nccc(n2)-c2cccc(c2)COC/1 | male Sprague-Dawley rat | oral, 36 mg/kg | Vd/F | 192 L |
| CNS(=O)(=O)c1ccc(Nc2ncc(C(F)(F)F)c(N3CCC[C@](C)(O)C3)n2)c(C)c1 | rat | intravenous, 2 mg/kg | Vd | 3 L/kg |
| Cc1nc(Nc2ncc(C(=O)Nc3c(C)cccc3Cl)s2)cc(N2CC[C@@H](O)C2)n1 | male Sprague-Dawley rat | intravenous, 1 mg/kg | Vd | 0.9 L/kg |
| CNC(=O)c1cc(Oc2ccc(NC(=O)Nc3ccc(Cl)c(C(F)(F)F)c3)cc2)ccn1 | male Sprague-Dawley rat | oral, 100 mg/kg, single dose | Vd/F | 112 L/kg |
| Cc1cc(S(=O)(=O)NC2CC(N3CC[C@@H](OC4CN(c5cccc6c5n(C)c(=O)n6C5CCC(=O)NC5=O)C4)[C@H](F)C3)C2)ccc1Nc1ncc(C(F)(F)F)c(N2CCC[C@](C)(O)C2)n1 (stereo partly drawn) | rat | intravenous, 2 mg/kg | Vd | 10 L/kg |
